According to ChEMBL document CHEMBL1828575, “Design, synthesis and antiproliferative activities of biarylolefins based on polyhydroxylated and carbohydrate scaffolds” (Eur J Med Chem, 2011):

What was measured:
Format in all cases: functional
[1] = tested on: SF-295; assay: Cytotoxicity against human SF295 cells assessed as cellular growth at 10 uM after 48 hrs by SRB assay
Procedure, shortened: (§1)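 NCI-60 panel lines grown in RPMI 1640 with 5% FBS and 2 mM L-glutamine. Plated at 5000–40,000 cells/well and preincubated 24 h at 37 °C, 5% CO₂, with time-zero plates fixed in TCA. Compounds, dissolved in DMSO and diluted in medium, were applied for 48 h. Cells were TCA-fixed (10% final for adherent, 16% for suspension) and stained with 0.4% SRB in 1% acetic acid. Dye was solubilised in 10 mM Tris base and read at 515 nm; growth was expressed as a percentage of untreated control.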

[2] = tested on: SF-268; assay: Cytotoxicity against human SF268 cells assessed as cellular growth at 10 uM after 48 hrs by SRB assay; procedure, shortened: as §1
[3] = tested on: NCI-H522; assay: Cytotoxicity against human NCI-H522 cells assessed as cellular growth at 10 uM after 48 hrs by SRB assay; procedure, shortened: as §1
[4] = tested on: NCI-H23; assay: Cytotoxicity against human NCI-H23 cells assessed as cellular growth at 10 uM after 48 hrs by SRB assay; procedure, shortened: as §1
[5] = tested on: HL-60(TB); assay: Cytotoxicity against human HL-60(TB) cells assessed as cellular growth at 10 uM after 48 hrs by SRB assay
[6] = tested on: HOP-62; assay: Cytotoxicity against human HOP62 cells assessed as cellular growth at 10 uM after 48 hrs by SRB assay
Procedure, shortened: (§2)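 NCI60 single-dose screen of cells in RPMI 1640 with 5% FBS and 2 mM L-glutamine, preincubated 24 h at 37 °C, 5% CO₂. Cells were then exposed 48 h to compound added from DMSO stock. TCA-fixed, stained with 0.4% SRB in 1% acetic acid, dye solubilised in 10 mM Tris base and read at 515 nm. Growth is given as percent of untreated control.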

[7] = tested on: M14; assay: Cytotoxicity against human M14 cells assessed as cellular growth at 10 uM after 48 hrs by SRB assay; procedure, shortened: as §2
[8] = tested on: OVCAR-3; assay: Cytotoxicity against human OVCAR3 cells assessed as cellular growth at 10 uM after 48 hrs by SRB assay; procedure, shortened: as §1
[9] = tested on: CAKI-1; assay: Cytotoxicity against human Caki1 cells assessed as cellular growth at 10 uM after 48 hrs by SRB assay; procedure, shortened: as §2
[10] = tested on: BT-549; assay: Cytotoxicity against human BT549 cells assessed as cellular growth at 10 uM after 48 hrs by SRB assay; procedure, shortened: as §2
[11] = tested on: HOP-92; assay: Antitumor activity against human HOP92 cells after 48 hrs by SRB assay; conditions: HOP-92, 48 h
Procedure, shortened: (§3)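 NCI60 panel in RPMI 1640 with 5% FBS and 2 mM L-glutamine. Cells were plated at 5000–40,000/well by doubling time, held 24 h, then time-zero plates were TCA-fixed. Five concentrations (10-fold or half-log dilutions of DMSO stocks) were applied for 48 h at 37 °C, 5% CO2. Cells were fixed with cold TCA (10% final adherent, 16% suspension) and stained with 0.4% SRB. Bound dye was dissolved in 10 mM Tris and read at 515 nm. GI50, TGI and LC50 were calculated per line.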

[12] = tested on: HCT-116; assay: Antitumor activity against human HCT116 cells after 48 hrs by SRB assay; conditions: HCT-116, 48 h; procedure, shortened: as §3
[13] = tested on: MDA-MB-435; assay: Antitumor activity against human MDA-MB-435 cells after 48 hrs by SRB assay; conditions: MDA-MB-435, 48 h; procedure, shortened: as §3
[14] = tested on: SK-MEL-2; assay: Antitumor activity against human SK-MEL-2 cells after 48 hrs by SRB assay; conditions: SK-MEL-2, 48 h
Procedure, shortened: (§4)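 NCI60 panel cells grown in RPMI 1640 with 5% FBS and 2 mM L-glutamine, plated at 5000–40,000 cells/well and preincubated 24 h at 37 °C, 5% CO₂. Compound was added from DMSO at five concentrations, 10-fold or 1/2 log dilutions, then incubated 48 h.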

[15] = tested on: OVCAR-3; assay: Antitumor activity against human OVCAR3 cells after 48 hrs by SRB assay; conditions: OVCAR-3, 48 h; procedure, shortened: as §3
[16] = tested on: MDA-MB-468; assay: Antitumor activity against human MDA-MB-468 cells after 48 hrs by SRB assay; conditions: MDA-MB-468, 48 h; procedure, shortened: as §3
[17] = tested on: MCF7; assay: Antitumor activity against human MCF7 cells after 48 hrs by SRB assay; conditions: MCF7, 48 h; procedure, shortened: as §3
[18] = tested on: SN12C; assay: Antitumor activity against human SN12C cells after 48 hrs by SRB assay; procedure, shortened: as §4
[19] = tested on: SK-OV-3; assay: Antitumor activity against human SKOV3 cells after 48 hrs by SRB assay; conditions: SK-OV-3, 48 h; procedure, shortened: as §4
[20] = tested on: NCI-H460; assay: Antitumor activity against human NCI-H460 cells after 48 hrs by SRB assay; conditions: NCI-H460, 48 h; procedure, shortened: as §3
[21] = tested on: NCI-H226; assay: Antitumor activity against human NCI-H226 cells after 48 hrs by SRB assay; conditions: NCI-H226, 48 h; procedure, shortened: as §3
[22] = tested on: K562; assay: Antitumor activity against human K562 cells after 48 hrs by SRB assay; conditions: K562, 48 h; procedure, shortened: as §3
[23] = tested on: SF-268; assay: Antitumor activity against human SF268 cells after 48 hrs by SRB assay; conditions: SF-268, 48 h; procedure, shortened: as §3
[24] = read-out: LC50 (the source's name)
[25] = read-out: pLC50 (the source's name) (converted)

**Q.** What does the source list for `COc1ccc(/C(=C2\O[C@@H]([C@H]3COC(C)(C)O3)[C@H]3OC(C)(C)O[C@@H]23)c2cc(OC)c(OC)c(OC)c2)cc1O`?
**A.** Activity [1]: 77.57%; Activity [2]: 37.84%; Activity [3]: 51.79%; Activity [4]: 81.18%; Activity [5]: -0.37%; Activity [6]: 91.26%; Activity [7]: 19.53%; Activity [8]: 58.27%; Activity [9]: 110.64%; Activity [10]: 67.52%; GI50 [11]: 4 µM; TGI [11]: 38.3 µM; CC50 [11, 24]: > 100 µM; GI50 [12]: > 100 µM; LC50 (concentration giving 50% net cell kill) [12]: > 100 µM; TGI [12]: > 100 µM; GI50 [13]: 3.61 µM; TGI [13]: 17.5 µM; CC50 [13, 24]: > 100 µM; GI50 [14]: 1.53 µM; TGI [14]: 4.12 µM; CC50 [14, 24]: 24.1 µM; GI50 [15]: 2.39 µM; TGI [15]: 5.67 µM; CC50 [15, 24]: 21.7 µM; GI50 ([16]; read-out: GI50): 17.8 µM; CC50 [16, 24]: > 100 µM; TGI ([16]; read-out: TGI): 63.6 µM; GI50 ([16]; read-out: pGI50 (converted)): 25.7 µM; CC50 [16, 25]: > 100 µM; TGI ([16]; read-out: pTGI (converted)): 63.1 µM; GI50 ([17]; read-out: GI50): 1.23 µM; CC50 [17, 24]: > 100 µM; TGI ([17]; read-out: TGI): > 100 µM; GI50 ([17]; read-out: pGI50 (converted)): 12.3 µM; CC50 [17, 25]: > 100 µM; TGI ([17]; read-out: pTGI (converted)): > 100 µM; CC50 [18, 24]: > 100 µM; TGI ([18]; read-out: TGI): > 100 µM; GI50 ([18]; read-out: pGI50 (converted)): 8.91 µM; CC50 [18, 25]: > 100 µM; TGI ([18]; read-out: pTGI): > 100 µM; GI50 ([19]; read-out: GI50): 12.6 µM; CC50 [19, 24]: > 100 µM; TGI ([19]; read-out: TGI): 91.7 µM; GI50 ([19]; read-out: pGI50 (converted)): 12.6 µM; CC50 [19, 25]: > 100 µM; TGI ([19]; read-out: pTGI (converted)): 91.2 µM; GI50 ([20]; read-out: GI50): 29.3 µM; CC50 [20, 24]: > 100 µM; TGI ([20]; read-out: TGI): > 100 µM; GI50 ([20]; read-out: pGI50 (converted)): 29.5 µM; CC50 [20, 25]: > 100 µM; TGI ([20]; read-out: pTGI): > 100 µM; GI50 ([21]; read-out: GI50): 64.7 µM; CC50 [21, 24]: > 100 µM; TGI ([21]; read-out: TGI): > 100 µM; GI50 ([21]; read-out: pGI50 (converted)): 64.6 µM; CC50 [21, 25]: > 100 µM; TGI ([21]; read-out: pTGI (converted)): > 100 µM; GI50 ([22]; read-out: GI50): 6.28 µM; CC50 [22, 24]: > 100 µM; TGI ([22]; read-out: TGI): > 100 µM; GI50 ([22]; read-out: pGI50 (converted)): 6.31 µM; CC50 [22, 25]: > 100 µM; TGI ([22]; read-out: pTGI): > 100 µM; LC50 (concentration killing 50% of cells relative to time zero) [23]: > 100 µM; GI50 ([23]; read-out: GI50): 7.96 µM; TGI ([23]; read-out: TGI): 53.6 µM; GI50 ([23]; read-out: pGI50 (converted)): 7.94 µM; CC50 [23, 25]: > 100 µM; TGI ([23]; read-out: pTGI (converted)): 53.7 µM
